Yeast growth inh: chemicals that inhibit yeast BB579 growth in restrictive medium (lifespan-shortening candidates); 0.51% of 140,000 active; S. cerevisiae BB579 growth, OD615, 48 h; inhibition, % at 10 µM;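 active = inhibition above a set limit, 3 SD over the mean compound inhibition, cut at about 44% in these data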
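test system = yeast BB579 (DeaD) | buffer or medium = restrictive CSMM-D medium | doses = single compound dose of 10 µM, 0.25% DMSO final | times = 4 h preincubation and 48 h exposure at 30 °C | technique = culture absorbance at 615 nm | benchmarks = amphotericin B 10 µg/mL, positive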
S1P3 antag-1: antagonists of human S1P3 receptor; Q99500; CHO S1P3 NFAT-BLA reporter, FRET fluorescence, antagonist mode; inhibition, % at 4.98 µM; 0.27% of 170,000 active; AID 485;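 active = inhibition above the plate cutoff, the mean inhibition of test wells on that plate plus 3 SD, cut at about 28% in these data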;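 note: cells challenged with S1P at its EC80 of 0.8 µM; blue over green emission ratio from cleaved BLA substrate after 4 h stimulation; 0% = S1P-stimulated wells and 100% = unstimulated DMSO-only wells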
Target sequence (Q99500 whole entry, looked up): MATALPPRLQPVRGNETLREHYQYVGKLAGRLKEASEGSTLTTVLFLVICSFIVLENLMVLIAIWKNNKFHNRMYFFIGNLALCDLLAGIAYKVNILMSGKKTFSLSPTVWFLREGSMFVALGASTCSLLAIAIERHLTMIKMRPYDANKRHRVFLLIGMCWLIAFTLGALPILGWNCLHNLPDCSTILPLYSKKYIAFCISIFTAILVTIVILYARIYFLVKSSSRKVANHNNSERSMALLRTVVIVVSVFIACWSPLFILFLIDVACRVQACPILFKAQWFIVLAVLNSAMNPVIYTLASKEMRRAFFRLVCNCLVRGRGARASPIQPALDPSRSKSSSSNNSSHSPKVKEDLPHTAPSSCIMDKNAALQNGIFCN
Yeast life ext: yeast lifespan extension; inhibition of the nicotinamide effect, % at 10 µM; AID 775; 0.68% of 130,000 active; S. cerevisiae growth with nicotinamide, OD615; deaD strain in restrictive glucose medium;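 active = inhibition above a set limit, placed 3 SD over the median of all compounds, cut at about 26% in these data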;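 note: 0% = nicotinamide-treated wells and 100% = cells grown without nicotinamide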
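assay system = DeaD-strain S. cerevisiae | measured by = absorbance at 615 nm | probe or stimulus = nicotinamide 1.5 mM | buffer or medium = CSMM-D glucose medium, restrictive | times = 48 h at 30 °C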
S1P3 antag-2: confirmation of human S1P3 receptor antagonists; shares compounds with S1P3 antag-1; CHO S1P3 NFAT-BLA reporter, FRET, antagonist mode; inhibition, % at 4.98 µM; 30% of 240 active;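 active = inhibition above the hit threshold that was computed for the earlier primary screen, cut at about 30% in these data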;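 note: 0% = S1P-stimulated wells and 100% = unstimulated DMSO-only wells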
* marks the source's active call; other numbers are inactive results; . = no result given. Sampled rows, rich in hits. Any-hit rate of the full collection: about 0.98%.

SMILES	Yeast growth inh	S1P3 antag-1	Yeast life ext	S1P3 antag-2
COc1ccc(/C=N/NC(=O)CCc2n[nH]c(=O)[nH]c2=O)cc1OC	-14	-9	-4	.
Cc1ccsc1/C=C/c1ccc2cccc(O)c2n1	17	.	-6	.
O=C(/C=C/c1ccc(Cl)cc1Cl)NCCSc1ccccc1	-24	1	-9	.
CCOC(=O)C(C(=O)Nc1ccccc1)C1CCCCC1 (stereo unspecified)	-4	-9	-11	.
Cc1ccc(-c2nnc(OCc3cccnc3)c3ccccc23)cc1	.	-2	.	.
CN(Cc1ccccc1)CC(O)COc1ccc(CNCCc2ccncc2)cc1 (stereo unspecified)	.	-4	.	.
O=[N+]([O-])c1ccc(C2=NN(c3ccccc3)C(c3ccco3)C2)cc1 (stereo unspecified)	.	34*	.	46*
O=C(Nc1ccc(OC(F)F)c(Cl)c1)C(c1ccccc1)c1ccccc1	-25	50*	2	59*
Cc1cccc(C(C)C)c1NC(=O)c1cccnc1	-19	-7	-9	.
O=[N+]([O-])c1c(NCc2ccco2)ccc2nonc12	.	106*	.	-16
O=C(CCCCCn1c(=S)[nH]c2ccc(N3CCOCC3)cc2c1=O)NC1CCN(Cc2ccccc2)CC1	.	-10	.	.
COc1ccc(-[n+]2c(C)cc(/C=C3\Sc4ccccc4N3C)cc2C)cc1	.	50*	.	30*
Cc1ccc(C)c(N2CCN(c3cc(C)nc4nnnn34)CC2)c1	.	-16	.	.
C=CCNC(=S)Nc1ccc(Cl)c(S(=O)(=O)N2CCOCC2)c1	.	70*	.	-11
O=C(Nc1ccccc1)C(c1ccccc1)C1CCCC1 (stereo unspecified)	-38	52*	6	48*
CCCc1cc(-c2[nH]ncc2-c2ccc3c(c2)OCCCO3)c(O)cc1O	-51	14	-14	.
COC(=O)C1CCN(C(=O)COc2ccc(Cl)cc2)CC1	36	3	-11	.
Cc1ccc(C(=O)C(OC(=O)c2c(C)cc(=O)oc2C)c2ccccc2)cc1 (stereo unspecified)	.	-1	.	.
Cc1ccc(C2NC(=O)c3c(sc(C)c3C)N2)c(O)c1 (stereo unspecified)	-18	.	6	.
COc1ccc(NC(=S)N2CCN(C/C=C/c3ccccc3)CC2)cc1	-25	-3	0	.
Cc1cnc(NC(=O)c2c(O)c3cccc4c3n(c2=O)CCC4)s1	-14	-9	10	.
COc1ccccc1N(CN1CCCC1=O)C(=O)c1ccccc1F	-5	-3	-16	.
CC(CC(=O)N1CCN(c2ccc(C(F)(F)F)cn2)CC1)n1ccnc1 (stereo unspecified)	.	36*	.	-15
Cc1[nH]c2c(ccc3cccnc32)c1C	.	-4	.	.
COC(=O)CCC(=O)NNC(=O)CCC(=O)Nc1cccc(Cl)c1C	.	-17	.	.
SMILES	Yeast growth inh	S1P3 antag-1	Yeast life ext	S1P3 antag-2
CC(=O)N1CCC(N(CCN2CCOCC2)C(=S)Nc2ccccc2C)CC1	-10	-10	-4	.
Cc1ccccc1NC(=O)/C=C/c1ccc([N+](=O)[O-])s1	-36	36*	-1	42*
CCCNNC(=O)C(O)(c1ccccc1)c1ccccc1	-20	-10	-5	.
Cn1ccnc1SCC(=O)NC1CC1	23	.	-5	.
COc1cc(C2c3c(oc4ccccc4c3=O)C(=O)N2Cc2cccnc2)cc(OC)c1OC (stereo unspecified)	-84	-14	-7	.
CCCNC(=O)Cn1cnc2sc(C(=O)N3CCN(Cc4ccc5c(c4)OCO5)CC3)c(C)c2c1=O	.	30*	.	-15
O=C(CS(=O)CC(=O)N(c1ccccc1)C(C(=O)NC1CCCC1)c1cccs1)Nc1ccc(F)cc1 (stereo unspecified)	-31	.	-16	.
Cc1ccc(NN2C(=O)C=CC2=O)cc1	-25	7	2	.
CCN1/C(=C/c2sc(-c3ccccc3C)c[n+]2C)Sc2ccccc21	.	36*	.	38*
CCN(CC)c1ccc2cc(-c3nnc(-c4ccccc4)o3)c(=O)oc2c1	-48	.	.	.
COc1ccc(CCn2nnnc2C(c2ccc(C)cc2)N2CCN(C)CC2)cc1OC (stereo unspecified)	13	-33	-8	.
CC(Nc1ccc(Br)cn1)c1cc(Cl)ccc1O (stereo unspecified)	60*	67*	3	.
COc1cc(/C=N/N2C(=O)C3C4c5ccccc5C(c5ccccc54)C3C2=O)ccc1O (stereo unspecified)	-35	-2	0	.
CCC(C)NC(=O)C1CCN(S(=O)(=O)c2cccc3cccnc23)CC1 (stereo unspecified)	49*	-9	-7	.
COC(=O)c1ccc(SCc2cnc(Cl)s2)cc1	-21	.	-25	.

Assay outcomes (PubChem BioAssay)
